High-throughput results as filed in PubChem BioAssay.
The sample as a whole holds a higher share of hits than the screen did.
HCT116 PTEN-null – growth suppressors of cells with PTEN tumor suppressor deletion; HCT116 PTEN-null viability, CellTiter-Glo, 60 h; stronger effect = lower value; viability, % at 10 µM; actives 1.2% (n = 140,000); AID 827;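 active = viability at or below a set limit, 4 SD under the median of all tested compounds, cut at about 3.7% in these data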;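 note: PTEN knockout HCT116 line with beta catenin targeted HCT116 as companion control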
PTK2B oligo ant – antagonists of human Pyk2 oligomerization | Q14289 | Q293 cells, Pyk2 FERM NanoBiT luminescence; stronger effect = lower value | z-score (the deposit names both 25 µM and 10 µM) | actives 0.83% (n = 99,000) | AID 1347419;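 active = Z-score of -3 or lower, scaled per plate to the spread of control and sample wells; inactive = z-score above -3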;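 note: negative z-score means lost luminescence so less FERM oligomerization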
Target sequence (Q14289 whole entry, looked up): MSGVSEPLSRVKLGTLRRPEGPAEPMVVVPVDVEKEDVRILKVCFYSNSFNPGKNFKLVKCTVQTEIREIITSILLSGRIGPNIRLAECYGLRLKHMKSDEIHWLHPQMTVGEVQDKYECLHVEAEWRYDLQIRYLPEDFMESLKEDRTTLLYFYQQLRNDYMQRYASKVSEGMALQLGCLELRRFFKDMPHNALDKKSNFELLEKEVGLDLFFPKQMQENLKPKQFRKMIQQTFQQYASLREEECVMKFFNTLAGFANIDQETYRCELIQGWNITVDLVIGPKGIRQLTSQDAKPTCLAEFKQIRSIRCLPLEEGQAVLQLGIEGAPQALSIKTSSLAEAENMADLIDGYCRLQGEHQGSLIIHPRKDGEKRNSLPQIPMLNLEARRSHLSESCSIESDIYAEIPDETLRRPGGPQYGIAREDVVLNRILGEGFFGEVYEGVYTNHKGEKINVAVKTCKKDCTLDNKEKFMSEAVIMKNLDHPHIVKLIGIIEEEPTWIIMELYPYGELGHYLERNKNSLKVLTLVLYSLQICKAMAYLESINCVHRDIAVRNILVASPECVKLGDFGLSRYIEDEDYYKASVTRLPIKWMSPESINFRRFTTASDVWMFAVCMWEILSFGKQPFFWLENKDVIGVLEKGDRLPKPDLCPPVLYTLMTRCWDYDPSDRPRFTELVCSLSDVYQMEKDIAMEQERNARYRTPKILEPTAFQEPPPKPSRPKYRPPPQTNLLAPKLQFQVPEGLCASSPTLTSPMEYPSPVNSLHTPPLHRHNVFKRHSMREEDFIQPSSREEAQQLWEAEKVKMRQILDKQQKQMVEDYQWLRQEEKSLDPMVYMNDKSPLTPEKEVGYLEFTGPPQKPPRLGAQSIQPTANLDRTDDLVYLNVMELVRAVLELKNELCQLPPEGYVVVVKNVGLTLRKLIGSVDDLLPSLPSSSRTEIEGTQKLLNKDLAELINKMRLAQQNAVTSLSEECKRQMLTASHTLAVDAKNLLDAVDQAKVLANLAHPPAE
Lung fibro prol – blocks proliferation of human lung fibroblasts; LL 47 human lung fibroblast viability, ATP luminescence; stronger effect = lower value; viability, % at 10 µM; actives 1.1% (n = 85,000); AID 719;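 active = viability at or below 50% in the single dose screen; inactive = viability above 50%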;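 note: compound exposure lasted 72 h before the ATP readout; 100% = median luminescence of untreated cell-only wells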
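Material: human LL 47 lung fibroblast cells; quantity: 1,150 cells/well; medium: IMEM plus 15% FBS; doses: 0.1% DMSO in all compound wells; timing: overnight attachment after seeding, then 72 h compound exposure at 37 °C; detection: CellTiter-Glo luminescence; measure: % viability of median cell-only signal; controls: cell-only wells, no compound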
H69AR inhibit – growth inhibitors of human H69AR lung tumor cells | viability, % at 10 µM | actives 6% (n = 85,000) | H69AR lung tumor viability, ATP luminescence, 72 h; stronger effect = lower value;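 active = viability at or below 40%; inactive = viability above 40%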;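 note: multidrug resistant small cell line overexpressing MRP-1 efflux transporter; 100% = mean luminescence of untreated control wells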
HUVEC prolif 384 – inhibitors of human endothelial cell proliferation | HUVEC proliferation, CellTiter-Glo luminescence, 72 h; stronger effect = lower value | viability, % at 10 µM (by protocol) | actives 1.1% (n = 86,000);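 active = viability at or below 30%; inactive = viability above 30%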;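 note: 100% = median luminescence of DMSO-only cell control wells on each plate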
bCat KO growth – beta-catenin-lacking colon tumor cell growth suppression. HCT116 beta-catenin knockout viability, CellTiter-Glo, 60 h; stronger effect = lower value. viability, % at 10 µM. actives 1.5% (n = 140,000). AID 818;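 active = viability at or under a set limit, the compound median less 4 SD, cut at about 6% in these data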;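 note: 0% = Hyamine 1622 control at 20 µM and 100% = untreated cell control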
* marks the source's active call; other numbers are inactive results; . = no result given.

SMILES | HCT116 PTEN-null | PTK2B oligo ant | Lung fibro prol | H69AR inhibit | HUVEC prolif 384 | bCat KO growth
O=C(O)C1C2C=CC(C2)C1C(=O)NC(c1ccccc1)c1ccccc1 (stereo unspecified) | 99 | -0.1 | 98 | 99 | 90 | 97
Cc1ccc2[nH]c(=O)c(CN(CC3CCCO3)C(=S)Nc3ccccc3)cc2c1 (stereo unspecified) | 35 | . | . | . | . | 42
O=C(NCC(=O)N(Cc1ccccc1)C(C(=O)NC1CCCC1)c1ccncc1)c1ccco1 (stereo unspecified) | 93 | 1.4 | 98 | 80 | 98 | 95
COc1cccc(C2C3=C(N=c4s/c(=C\c5cccc(O)c5)c(=O)n42)c2ccccc2CC3)c1OC (stereo unspecified) | 1.7* | -2 | . | . | . | 2.4*
COc1ccc(C(=O)Nc2ccc(S(=O)(=O)N3CCc4ccccc43)cc2)cc1 | 14 | -3.1* | . | 43 | 82 | 11
Cc1ccc(NC(=O)CN2CCCCCC2)c(Br)c1 | 92 | 0.15 | 117 | 92 | 92 | 93
O=c1[nH][nH]c(-c2ccccc2O)c1C(C[N+](=O)[O-])c1ccc(Br)cc1 (stereo unspecified) | 1.6* | . | . | . | . | 4.2*
COc1ccccc1/C=C/C(=O)NCC(=O)N/N=C/c1cc(Br)ccc1OC | 53 | -0.11 | 80 | 19* | 72 | 59
O=C(/C=C/c1ccc(F)cc1)NCC1(c2ccccc2)CCOCC1 | 87 | . | . | . | . | 91
C=CCNc1cc(C)oc(=O)c1C(=O)CCC | 108 | -0.41 | 91 | 97 | 90 | 100
CC1(C)Cc2nc3sc4c(=O)n(CC(=O)NCc5ccco5)cnc4c3cc2CO1 | 40 | 1.4 | 83 | 22* | 68 | 43
COc1ccc(-c2cc(N)n(S(=O)(=O)c3ccc(F)cc3)n2)cc1OC | 87 | . | 101 | 94 | 76 | 83
COc1cc2c(cc1NC(=S)Nc1cccc(C(F)(F)F)c1)oc1ccccc12 | 39 | -0.58 | 99 | 30* | 45 | 71
CCCSc1nsc(SCCC)c1C#N | 101 | 0.85 | 94 | 94 | 90 | 97
c1ccc2c(CSCCc3ccncc3)cccc2c1 | 78 | -0.59 | 103 | 34* | 85 | 72
O=C(OCn1ncc(Cl)c(Cl)c1=O)c1cccc(C(F)(F)F)c1 | 8 | -0.26 | . | . | . | 8
COc1ccc2c(c1OC)C(=O)O[C@@H]2[C@H]1c2c(cc3c(c2OC)OCO3)CCN1C | 80 | . | 88 | 30* | 90 | 96
O=C(COC(=O)c1ccccc1NC(=O)c1ccco1)Nc1ccc2c(c1)OCO2 | 82 | -3.8* | 95 | 38* | 91 | 85
COc1ccccc1OCCN1CSC(=S)N(C)C1 | 5 | . | . | . | . | 4.0*
CCOc1ccc2cc(C#N)c(SCC(=O)N3CCC(C)CC3)nc2c1 | 44 | -0.84 | 79 | 23* | 48 | 37
CCC(=O)Nc1cccc(C(=O)/C=C/c2cc(Br)ccc2OC)c1 | 0.7* | -2.7 | . | . | . | 0.8*
CCN(CC)S(=O)(=O)c1ccc(C(=O)NNC(=O)C2CCN(S(=O)(=O)c3ccc(Cl)cc3)CC2)cc1 | 88 | -0.05 | . | . | . | 90
COc1cc([C@@H]2[C@H]3CNCC=C3C(C#N)=C(N)C2(C#N)C#N)ccc1OC(C)C | 55 | -0.19 | 110 | 63 | 88 | 52
CC1=CC(C)(C)N(S(=O)(=O)c2ccc(C)cc2)c2ccc(C)cc21 | 17 | -0.34 | 53 | 22* | 66 | 15
O=C(c1ccco1)n1nc(-c2ccc(Cl)cc2)nc1NCc1ccco1 | 79 | 0.2 | 82 | 36* | 41 | 67
SMILES | HCT116 PTEN-null | PTK2B oligo ant | Lung fibro prol | H69AR inhibit | HUVEC prolif 384 | bCat KO growth
Cc1ccc(NC(=O)NC2=N/C(=C(/C#N)C(=O)N3CCCC3)c3ccccc32)cc1 | . | 0.06 | 110 | 37* | 105 | .
O=C(COC(=O)c1cc(-c2cccs2)nn1-c1ccccc1)Nc1ccc(Cl)c([N+](=O)[O-])c1 | 87 | . | . | . | . | 92
CC1=CC(C)(C)Nc2ccc(OC(=O)CCN3C(=O)c4ccccc4C3=O)cc21 | 1.5* | . | . | . | . | 1.2*
O=S(=O)(NCC1CCCO1)c1cnc(Cl)c(Br)c1 (stereo unspecified) | 91 | 0.37 | . | . | . | 86
COc1cccc(NC(=O)N(CCCN2CCOCC2)C(C)c2cc3cccc(OC)c3o2)c1 (stereo unspecified) | 79 | 0.03 | 95 | 71 | 89 | 77
CCOC(=O)c1cnc(-n2nc(C)cc2C)nc1Nc1ccc(C)cc1 | 71 | 0.23 | . | . | . | 58
O=C(NCCN1CCOCC1)c1cc(Sc2ccccc2Cl)nc2ccccc12 | 91 | . | . | . | . | 91
O=C1N/C(=C/c2cccn2-c2ccccc2)C(=O)N1Cc1ccccc1F | 88 | . | . | . | . | 82
Cc1[nH]n(-c2ccccc2)c(=O)c1/C=N/NC(=O)c1cccc([N+](=O)[O-])c1 | 2.6* | 0.16 | . | . | . | 2.4*
CC1CCCN(c2ccc([N+](=O)[O-])cc2C(=O)c2ccccc2)C1 (stereo unspecified) | 12 | . | . | . | . | 12
COc1cc(Cl)c(C)cc1NC(=O)CNC(=O)Cn1cnc2ccccc2c1=O | 93 | 1.2 | . | . | . | 93
CC(=O)c1ccccc1OCC(O)CN1CCN(C(c2ccccc2)c2ccccc2)CC1 (stereo unspecified) | 37 | -1.1 | 77 | 9.8* | 69 | 38
O=C(c1ccc(Cl)c([N+](=O)[O-])c1)N(Cc1ccc(Cl)cc1)C1CCS(=O)(=O)C1 (stereo unspecified) | 62 | . | . | . | . | 18
CC(=O)O[C@H]1C[C@@]2(C)[C@@H](C[C@@H](O)[C@H]3[C@@]4(C)CC[C@@H](O)[C@@H](C)C4CC[C@@]32C)/C1=C(\CCC=C(C)C)C(=O)O (stereo partly specified) | 92 | . | . | . | . | 98
N#CC1=C(N)n2c(s/c(=C\c3ccco3)c2=O)=C(C#N)C1c1ccco1 (stereo unspecified) | 90 | 1.5 | 92 | 38* | 75 | 91
CCC(C)[C@@H](NC(=O)OC(C)(C)C)c1nnc(S(=O)(=O)Cc2cccc(C)c2)o1 (stereo partly specified) | 54 | -1.9 | 6.2* | 1.6* | 76 | 21
N#Cc1nc(COc2ccc(-c3ccccc3)cc2)oc1NCCCN1CCOCC1 | 33 | -0.54 | 103 | 49 | 6.3* | 25
O=S(=O)(c1ccc2c(c1)nc(COc1ccc(Cl)cc1)n2CC1CCCO1)N1CCOCC1 (stereo unspecified) | 20 | -2.6 | 5.7* | 5.8* | 67 | 18
CCn1c(CCNC(=O)c2ccc(Cl)c(Cl)c2)nnc1SCCOc1ccc(OC)cc1 | 64 | -0.79 | . | . | . | 65
Cc1sc2nc(-c3cccnc3)nc(Cl)c2c1-c1ccccc1 | 87 | -1.5 | . | . | . | 90
CCOc1ccccc1C(=O)N1CCN(C(c2ccccc2)c2ccccc2)CC1 | 69 | 0.05 | . | . | . | 72
CCOC(=O)c1ccc(-n2c(C)ccc2C)cc1 | 15 | . | . | . | . | 19
Cc1ccc2nc(SCC(=O)Nc3cc(C(F)(F)F)ccc3N3CCOCC3)[nH]c2c1 | 13 | -3.5* | 40* | 12* | 29* | 10
Cc1ccc2cccc(N=Cc3c(C)[nH]n(-c4ccccc4)c3=O)c2n1 | 2.5* | . | . | . | . | 2.8*
